Usually LC50 stands for the concentration that kills 50% of the test population. A higher LC50 goes with a less lethal substance.

These results are taken from ChEMBL document CHEMBL1141000, “cis-Nitromethylene neonicotinoids as new nicotinic family: synthesis, structural diversity, and insecticidal evaluation of hexahydroimidazo[1,2-alpha]pyridine” (2008).

Type in all cases: functional
The test system of assay [1] is Aphis craccivora. Briefly: Insecticidal activity against Aphis craccivora assessed as mortality at 500 mg/L.
Assay [2] deals with Aphis craccivora. Put plainly: Insecticidal activity against Aphis craccivora.
Assay [3] concerns Nilaparvata lugens. Briefly: Insecticidal activity against imidacloprid-resistant Nilaparvata lugens. In short, it runs like this: (§1)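 Nilaparvata lugens (brown planthopper), sensitive and imidacloprid-resistant strains tested separately, using a protocol similar to the pea aphid bioassay. Activity expressed as LC50 (mg/L).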
The subject of assay [4] is Nilaparvata lugens. Briefly: Insecticidal activity against imidacloprid-sensitive Nilaparvata lugens. A digest of the protocol:
as §1

Values after ≈ are worked out from the molar mass of the structure shown.

In the case of `CCOC1CC(C(C)C)C([N+](=O)[O-])=C2N(Cc3ccc(Cl)nc3)CCN21` (stereo unspecified), in the assay with Aphis craccivora [1], the Activity stood at 72%. Take `CCC1CC(OC(C)C)N2CCN(Cc3ccc(Cl)nc3)C2=C1[N+](=O)[O-]` (stereo unspecified): in the assay with Aphis craccivora [1], the Activity amounted to 100%. This compound registered an LC50 in the assay on Aphis craccivora [2] of 88.9 µg/mL (≈ 233 µM).

Take `CC1(O)CCC([N+](=O)[O-])=C2N(Cc3ccc(Cl)nc3)CCN21` (stereo unspecified): in the assay with Aphis craccivora [1], the Activity was determined as 90%. On the same count and under the same terms, under `O=[N+]([O-])C1=C2N(Cc3ccc(Cl)nc3)CCN2C(O)CC1c1ccccc1` (stereo unspecified) stands 30%. In the case of `CCCOC1CC(CC)C([N+](=O)[O-])=C2N(Cc3ccc(Cl)nc3)CCN21` (stereo unspecified), in the assay on Aphis craccivora [1], the Activity was determined as 100%. Also, the LC50 in the assay with Aphis craccivora [2] was determined as 86.4 µg/mL (≈ 227 µM). `CC(C)OC1CC(C)C([N+](=O)[O-])=C2N(Cc3ccc(Cl)nc3)CCN21` (stereo unspecified): the LC50 in the assay with Nilaparvata lugens [3] turned out to be 6.33 µg/mL (≈ 17.3 µM); with Nilaparvata lugens [4], 5.57 µg/mL (≈ 15.2 µM); in the assay with Aphis craccivora [2] it was 96.2 µg/mL (≈ 262 µM). Further, the Activity with Aphis craccivora [1] is reported as 100%.

Take `CC(C)OC1CC(c2ccccc2)C([N+](=O)[O-])=C2N(Cc3ccc(Cl)nc3)CCN21` (stereo unspecified): the Activity with Aphis craccivora [1] is on record as 0%. Take `CCCC1CC(OCC)N2CCN(Cc3ccc(Cl)nc3)C2=C1[N+](=O)[O-]` (stereo unspecified): the Activity with Aphis craccivora [1] is given as 95%.

On to `CCCOC1CC(c2ccccc2)C([N+](=O)[O-])=C2N(Cc3ccc(Cl)nc3)CCN21` (stereo unspecified), for which the Activity in the assay with Aphis craccivora [1] was 45%. Regarding `CCC1CC(O)N2CCN(Cc3ccc(Cl)nc3)C2=C1[N+](=O)[O-]` (stereo unspecified), the Activity in the assay on Aphis craccivora [1] was found to be 100%. For the same compound, in the assay with Aphis craccivora [2], the LC50 turned out to be 61 µg/mL (≈ 180 µM). On to `CC(C)COC1CC(C)C([N+](=O)[O-])=C2N(Cc3ccc(Cl)nc3)CCN21` (stereo unspecified), for which the Activity in the assay with Aphis craccivora [1] is 0%. Same read-out and setting: under `CC1CC(OC2CCCCC2)N2CCN(Cc3ccc(Cl)nc3)C2=C1[N+](=O)[O-]` (stereo unspecified) stands 0%. Turning to `CCOC1CC(C)C([N+](=O)[O-])=C2N(Cc3ccc(Cl)nc3)CCN21` (stereo unspecified), the Activity in the assay with Aphis craccivora [1] came to 100%. This compound also had an LC50 with Aphis craccivora [2] of 65.4 µg/mL (≈ 185 µM). Turning to `CCOC1CC(c2ccccc2)C([N+](=O)[O-])=C2N(Cc3ccc(Cl)nc3)CCN21` (stereo unspecified), the Activity with Aphis craccivora [1] is on record as 89%. On the same count and under the same terms, the figure for `CC(C)OC1C(C)CC([N+](=O)[O-])=C2N(Cc3ccc(Cl)nc3)CCN21` (stereo unspecified) is 67%.

Turning to `CCCC1CC(OC(C)C)N2CCN(Cc3ccc(Cl)nc3)C2=C1[N+](=O)[O-]` (stereo unspecified), the Activity in the assay on Aphis craccivora [1] is given as 79%. As to `CCCOC1CC(CCC)C([N+](=O)[O-])=C2N(Cc3ccc(Cl)nc3)CCN21` (stereo unspecified), the Activity in the assay with Aphis craccivora [1] came to 82%.

As to `CCC(C)OC1CC(C)C([N+](=O)[O-])=C2N(Cc3ccc(Cl)nc3)CCN21` (stereo unspecified), the Activity in the assay on Aphis craccivora [1] was determined as 0%. For `CC1CC(O)N2CCN(Cc3ccc(Cl)nc3)C2=C1[N+](=O)[O-]` (stereo unspecified), the LC50 stood at 7.36 µg/mL (≈ 22.7 µM) in the assay with Nilaparvata lugens [3], 20.7 µg/mL (≈ 63.8 µM) with Nilaparvata lugens [4] and 31.5 µg/mL (≈ 97 µM) in the assay on Aphis craccivora [2]. Besides, the Activity in the assay on Aphis craccivora [1] came to 100%. As to `CCC1CC(OC)N2CCN(Cc3ccc(Cl)nc3)C2=C1[N+](=O)[O-]` (stereo unspecified), the values for the LC50 in the assay on Nilaparvata lugens [3] and in the assay on Nilaparvata lugens [4] were 8.87 µg/mL (≈ 25.1 µM) and 1.07 µg/mL (≈ 3.03 µM), respectively. In addition, in the assay on Aphis craccivora [1], the Activity was determined as 90%.

In the case of `CC1CC(OCCCl)N2CCN(Cc3ccc(Cl)nc3)C2=C1[N+](=O)[O-]` (stereo unspecified), the Activity with Aphis craccivora [1] amounted to 100%. In addition, in the assay on Aphis craccivora [2], the LC50 was found to be 74.7 µg/mL (≈ 193 µM).

Regarding `O=[N+]([O-])C1=C2N(Cc3ccc(Cl)nc3)CCN2C(O)C2CCCCC12` (stereo unspecified), the Activity in the assay on Aphis craccivora [1] was 0%. Same read-out and setting: the figure for `CC1CC([N+](=O)[O-])=C2N(Cc3ccc(Cl)nc3)CCN2C1O` (stereo unspecified) is 70%; for `CC1CC(OCc2ccccc2)N2CCN(Cc3ccc(Cl)nc3)C2=C1[N+](=O)[O-]` (stereo unspecified) it is 94%. Consider `O=[N+]([O-])/N=C1\NCCN1Cc1ccc(Cl)nc1` [IMIDACLOPRID], for which the values for the LC50 in the assay on Nilaparvata lugens [3], in the assay on Nilaparvata lugens [4] and with Aphis craccivora [2] were 19.7 µg/mL (≈ 77.2 µM), 0.14 µg/mL (≈ 0.548 µM) and 7.9 µg/mL (≈ 30.9 µM), respectively. For the same compound, in the assay on Aphis craccivora [1], the Activity came to 100%. With `CCCCC1CC(O)N2CCN(Cc3ccc(Cl)nc3)C2=C1[N+](=O)[O-]` (stereo unspecified), the Activity in the assay with Aphis craccivora [1] worked out at 85%. The same measure, in the same setting: under `C=CCOC1CC(C)C([N+](=O)[O-])=C2N(Cc3ccc(Cl)nc3)CCN21` (stereo unspecified) stands 100%; under `O=[N+]([O-])C1=C2N(Cc3ccc(Cl)nc3)CCN2C(O)CC1c1ccc([N+](=O)[O-])cc1` (stereo unspecified), 0%; under `CCC1C([N+](=O)[O-])=C2N(Cc3ccc(Cl)nc3)CCN2C(O)C1C` (stereo unspecified), 0%. On the same count and under the same terms, the figure for `COC1C(C)CC([N+](=O)[O-])=C2N(Cc3ccc(Cl)nc3)CCN21` (stereo unspecified) is 73%; for `CCCC1CC(O)N2CCN(Cc3ccc(Cl)nc3)C2=C1[N+](=O)[O-]` (stereo unspecified) it is 25%. As to `CCCOC1CC(C)C([N+](=O)[O-])=C2N(Cc3ccc(Cl)nc3)CCN21` (stereo unspecified) [PAICHONGDING], the results for the LC50 in the assay on Nilaparvata lugens [3], in the assay on Nilaparvata lugens [4] and in the assay with Aphis craccivora [2] were 7.2 µg/mL (≈ 19.6 µM), 7.35 µg/mL (≈ 20 µM) and 33.7 µg/mL (≈ 91.8 µM), respectively. Also, the Activity with Aphis craccivora [1] is on record as 100%.

For the compound `CCCC1CC(OC)N2CCN(Cc3ccc(Cl)nc3)C2=C1[N+](=O)[O-]` (stereo unspecified), the Activity in the assay on Aphis craccivora [1] was found to be 89%. The same measure, in the same setting: under `CC1C([N+](=O)[O-])=C2N(Cc3ccc(Cl)nc3)CCN2C(O)C1C` (stereo unspecified) stands 50%; under `COC1CC(c2ccccc2)C([N+](=O)[O-])=C2N(Cc3ccc(Cl)nc3)CCN21` (stereo unspecified), 50%; under `CC(C)C1CC(O)N2CCN(Cc3ccc(Cl)nc3)C2=C1[N+](=O)[O-]` (stereo unspecified), 0%.

For the compound `CCCCOC1CC(C)C([N+](=O)[O-])=C2N(Cc3ccc(Cl)nc3)CCN21` (stereo unspecified), the Activity in the assay with Aphis craccivora [1] is 58.4%. In the case of `COC1CC(C)C([N+](=O)[O-])=C2N(Cc3ccc(Cl)nc3)CCN21` (stereo unspecified), the Activity in the assay on Aphis craccivora [1] came to 100%. Further, the LC50 with Aphis craccivora [2] came out at 50 µg/mL (≈ 148 µM). The corresponding values for `CCOC1CC(CC)C([N+](=O)[O-])=C2N(Cc3ccc(Cl)nc3)CCN21` (stereo unspecified) are 100% and 48.9 µg/mL (≈ 133 µM). As to `CC1CC(OCCO)N2CCN(Cc3ccc(Cl)nc3)C2=C1[N+](=O)[O-]` (stereo unspecified), in the assay on Aphis craccivora [1], the Activity is listed as 0%.
